Molecules are shown by their SMILES.

The target of assay [1] is Phosphatidylinositol 4,5-bisphosphate 3-kinase catalytic subunit gamma isoform (Homo sapiens, UniProt P48736). Briefly: Inhibition of GST-tagged human recombinant PI3Kgamma catalytic domain (468 to 1203 residues) expressed in insect cells using PIP2 peptide as substrate incubated for 1 hr in presence ATP by ADP-Glo Kinase Assay. Summed up:
(§1)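 ADP-Glo reagent 1 for 40 min, then reagent 2 with 60 min equilibration before reading. IC50 taken from inhibition curves; average of at least two runs.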

A further assay has as its system NCI-H1975. Briefly: Antiproliferative activity against human NCI-H1975 cells harboring PIK3CA mutation assessed as reduction in cell viability after 3 days by CellTiter-Glo luminescence assay. The class given is functional, cell-based. Conditions: NCI-H1975, 72 h. Summed up: (§2)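 ATCC lines, 10% FBS: T47D, H1975, H460 in RPMI1640; U87MG in DMEM; A549 in F12K. Seeded 3×10^3 per well the day before, exposed to 3-fold serial dilutions or DMSO for 3 days at 37 °C, 5% CO2; CellTiter-Glo luminescence.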

In assay [2] the target is PI3-kinase p110-alpha/p85-alpha (Homo sapiens, UniProt P42336). Put plainly: Inhibition of His-tagged human full length PI3Kalpha coexpressed with p85 alpha in baculovirus expression system using PIP2 peptide as substrate incubated for 1 hr in presence ATP by Kinase-Glo assay.
Chain of PI3-kinase p110-alpha/p85-alpha (P27986 whole entry): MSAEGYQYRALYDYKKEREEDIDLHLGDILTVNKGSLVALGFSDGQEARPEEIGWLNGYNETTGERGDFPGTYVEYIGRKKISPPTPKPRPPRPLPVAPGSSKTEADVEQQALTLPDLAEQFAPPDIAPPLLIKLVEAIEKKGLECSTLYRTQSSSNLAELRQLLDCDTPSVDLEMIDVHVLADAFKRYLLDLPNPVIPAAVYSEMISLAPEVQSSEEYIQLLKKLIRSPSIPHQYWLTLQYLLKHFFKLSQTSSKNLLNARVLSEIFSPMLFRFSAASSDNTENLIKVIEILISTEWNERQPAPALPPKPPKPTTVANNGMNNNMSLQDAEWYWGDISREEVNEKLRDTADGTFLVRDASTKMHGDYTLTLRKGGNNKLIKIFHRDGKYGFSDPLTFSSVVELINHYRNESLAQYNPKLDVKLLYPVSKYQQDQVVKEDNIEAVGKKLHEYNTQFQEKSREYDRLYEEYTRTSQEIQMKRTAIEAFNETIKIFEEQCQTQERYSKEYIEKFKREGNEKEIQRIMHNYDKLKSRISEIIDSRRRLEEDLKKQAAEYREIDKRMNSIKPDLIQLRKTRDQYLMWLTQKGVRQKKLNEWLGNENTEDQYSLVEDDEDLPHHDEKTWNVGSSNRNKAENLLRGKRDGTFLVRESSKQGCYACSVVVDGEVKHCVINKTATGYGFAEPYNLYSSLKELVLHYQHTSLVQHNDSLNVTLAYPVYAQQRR
Chain of PI3-kinase p110-alpha/p85-alpha (P42336 whole entry): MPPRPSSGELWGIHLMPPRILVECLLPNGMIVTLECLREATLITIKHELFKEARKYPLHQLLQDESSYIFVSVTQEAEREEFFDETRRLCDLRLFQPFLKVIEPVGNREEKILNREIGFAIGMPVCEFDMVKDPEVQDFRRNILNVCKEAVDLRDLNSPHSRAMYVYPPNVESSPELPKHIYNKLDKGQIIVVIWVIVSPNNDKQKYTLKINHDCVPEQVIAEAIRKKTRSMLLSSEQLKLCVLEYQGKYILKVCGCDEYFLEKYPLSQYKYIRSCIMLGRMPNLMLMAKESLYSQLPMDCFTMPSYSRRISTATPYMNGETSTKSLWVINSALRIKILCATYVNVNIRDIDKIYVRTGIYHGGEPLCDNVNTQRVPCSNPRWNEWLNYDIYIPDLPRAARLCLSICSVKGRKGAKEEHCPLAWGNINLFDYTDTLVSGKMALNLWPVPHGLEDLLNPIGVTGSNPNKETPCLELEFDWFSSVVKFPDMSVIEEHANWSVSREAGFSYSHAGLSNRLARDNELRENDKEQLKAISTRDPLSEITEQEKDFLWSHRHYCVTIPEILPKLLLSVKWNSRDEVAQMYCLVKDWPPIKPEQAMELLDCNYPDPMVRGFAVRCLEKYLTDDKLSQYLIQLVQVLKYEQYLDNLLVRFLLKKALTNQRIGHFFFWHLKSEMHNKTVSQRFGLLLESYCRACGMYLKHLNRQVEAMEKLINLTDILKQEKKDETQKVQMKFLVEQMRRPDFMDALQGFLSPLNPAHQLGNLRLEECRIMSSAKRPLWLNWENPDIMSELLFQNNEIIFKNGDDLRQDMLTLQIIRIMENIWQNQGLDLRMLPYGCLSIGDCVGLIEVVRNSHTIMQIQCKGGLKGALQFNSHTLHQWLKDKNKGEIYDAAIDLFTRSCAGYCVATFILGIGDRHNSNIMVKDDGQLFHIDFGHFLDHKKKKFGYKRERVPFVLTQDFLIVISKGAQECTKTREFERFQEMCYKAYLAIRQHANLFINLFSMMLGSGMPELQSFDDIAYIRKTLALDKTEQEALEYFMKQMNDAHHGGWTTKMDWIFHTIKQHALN
The target in assay [3] is Serine/threonine-protein kinase mTOR (Homo sapiens, UniProt P42345). Put plainly: Inhibition of N-terminal FLAG-tagged human recombinant mTOR (1362 to end residues) using ULight-4E-BP1 (Thr37/46) peptide as substrate incubated for 1 hr in presence of ATP by Lance Ultra assay. In outline:
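ULight-4E-BP1 (Thr37/46) peptide with 13 µM ATP; 1 h at room temperature. Stopped with EDTA quench buffer plus Eu-anti-phospho-4E-BP1, 15 min shake and 60 min equilibration, TR-FRET read. IC50 from inhibition curves; average of at least two runs.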

The test system of the next assay is A549. Put plainly: Antiproliferative activity against human A549 cells assessed as reduction in cell viability after 3 days by CellTiter-Glo luminescence assay. To be noted: A549, 72 h. The class given is functional, cell-based. In outline: as §2
For a further assay, the system named is U-87 MG. Briefly: Antiproliferative activity against human U87MG cells harboring PTEN deletion assessed as reduction in cell viability after 3 days by CellTiter-Glo luminescence assay. The class given is functional, cell-based, U-87MG ATCC. To be noted: 72 h. Summed up: as §2
In another assay the target is PI3K p110 beta/p85 alpha (Homo sapiens, UniProt P42338). Briefly: Inhibition of N-terminal His6-tagged human recombinant full length PI3Kbeta co-expressed with human recombinant full length P85alpha in baculovirus infected Sf21 cells using PIP2 peptide as substrate incubated for 1 hr in presence ATP by ADP-Glo Kinase Assay. In outline:
as §1

A further assay concerns NCI-H460. Put plainly: Antiproliferative activity against human NCI-H460 cells harboring PIK3CA mutation assessed as reduction in cell viability after 3 days by CellTiter-Glo luminescence assay. The class given is functional, cell-based. To be noted: NCI-H460, 72 h. In outline:
as §2

For assay [4], the target named is PI3-kinase p110-delta/p85-alpha (Homo sapiens, UniProt O00329). Briefly: Inhibition of N-terminal His6-tagged human recombinant full length PI3Kdelta co-expressed with human recombinant full length P85alpha in baculovirus infected Sf21 cells using PIP2 peptide as substrate incubated for 2 hrs in presence ATP by ADP-Glo Kinase Assay. Summed up:
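ADP-Glo reagent 1 for 40 min, then reagent 2 with 60 min equilibration. IC50 from inhibition curves; average of at least two runs.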

Another assay concerns T47D. Put plainly: Antiproliferative activity against human T47D cells harboring PIK3CA mutation assessed as reduction in cell viability after 3 days by CellTiter-Glo luminescence assay. Conditions: 72 h. The class given is functional, cell-based. In outline: as §2
Assay [5] concerns the target Phosphatidylinositol 4,5-bisphosphate 3-kinase catalytic subunit alpha isoform (Homo sapiens) (UniProt P42336). Briefly: Inhibition of PI3Kalpha in human T47D cells assessed as inhibition of insulin-stimulated Akt phosphorylation at Ser473 residue at 1 uM preincubated for 2 hrs followed by incubation with insulin for 2 hrs by western blot analysis relative to control. The class given is cell-based. Conditions: time 4.0 hrs. In outline: (§3)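 T47D cells given compound at 37 °C for 2 h, then stimulated with 1 µg/mL insulin for 2 h; lysed in RIPA with protease/phosphatase inhibitors and 1 mM PMSF; BCA-normalised SDS-PAGE, PVDF blot probed overnight at 4 °C for total Akt and pAkt Ser473, infrared secondary detection.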

The target is the same in assay [6]. Put plainly: Inhibition of PI3Kalpha in human T47D cells assessed as inhibition of insulin-stimulated Akt phosphorylation at Ser473 residue at 0.3 uM preincubated for 2 hrs followed by incubation with insulin for 2 hrs by western blot analysis relative to control. The class given is cell-based. Conditions: time 4.0 hrs. Summed up:
as §3

For assay [7] the target is unchanged. Briefly: Inhibition of PI3Kalpha in human T47D cells assessed as inhibition of insulin-stimulated Akt phosphorylation at Ser473 residue at 3 uM preincubated for 2 hrs followed by incubation with insulin for 2 hrs by western blot analysis relative to control. The class given is cell-based. To be noted: time 4.0 hrs. Summed up:
as §3

Assay [8] shares this target. Briefly: Inhibition of PI3Kalpha in human T47D cells assessed as inhibition of insulin-stimulated Akt phosphorylation at Ser473 residue at 0.1 uM preincubated for 2 hrs followed by incubation with insulin for 2 hrs by western blot analysis relative to control. The class given is cell-based. To be noted: time 4.0 hrs. In outline:
as §3

Chain of Phosphatidylinositol 4,5-bisphosphate 3-kinase catalytic subunit alpha isoform (Homo sapiens) (P42336 whole entry, canonical isoform): as the sequence (P42336 whole entry) above
Chain of Phosphatidylinositol 4,5-bisphosphate 3-kinase catalytic subunit gamma isoform (P48736 whole entry, the tested form may be a part, canonical isoform): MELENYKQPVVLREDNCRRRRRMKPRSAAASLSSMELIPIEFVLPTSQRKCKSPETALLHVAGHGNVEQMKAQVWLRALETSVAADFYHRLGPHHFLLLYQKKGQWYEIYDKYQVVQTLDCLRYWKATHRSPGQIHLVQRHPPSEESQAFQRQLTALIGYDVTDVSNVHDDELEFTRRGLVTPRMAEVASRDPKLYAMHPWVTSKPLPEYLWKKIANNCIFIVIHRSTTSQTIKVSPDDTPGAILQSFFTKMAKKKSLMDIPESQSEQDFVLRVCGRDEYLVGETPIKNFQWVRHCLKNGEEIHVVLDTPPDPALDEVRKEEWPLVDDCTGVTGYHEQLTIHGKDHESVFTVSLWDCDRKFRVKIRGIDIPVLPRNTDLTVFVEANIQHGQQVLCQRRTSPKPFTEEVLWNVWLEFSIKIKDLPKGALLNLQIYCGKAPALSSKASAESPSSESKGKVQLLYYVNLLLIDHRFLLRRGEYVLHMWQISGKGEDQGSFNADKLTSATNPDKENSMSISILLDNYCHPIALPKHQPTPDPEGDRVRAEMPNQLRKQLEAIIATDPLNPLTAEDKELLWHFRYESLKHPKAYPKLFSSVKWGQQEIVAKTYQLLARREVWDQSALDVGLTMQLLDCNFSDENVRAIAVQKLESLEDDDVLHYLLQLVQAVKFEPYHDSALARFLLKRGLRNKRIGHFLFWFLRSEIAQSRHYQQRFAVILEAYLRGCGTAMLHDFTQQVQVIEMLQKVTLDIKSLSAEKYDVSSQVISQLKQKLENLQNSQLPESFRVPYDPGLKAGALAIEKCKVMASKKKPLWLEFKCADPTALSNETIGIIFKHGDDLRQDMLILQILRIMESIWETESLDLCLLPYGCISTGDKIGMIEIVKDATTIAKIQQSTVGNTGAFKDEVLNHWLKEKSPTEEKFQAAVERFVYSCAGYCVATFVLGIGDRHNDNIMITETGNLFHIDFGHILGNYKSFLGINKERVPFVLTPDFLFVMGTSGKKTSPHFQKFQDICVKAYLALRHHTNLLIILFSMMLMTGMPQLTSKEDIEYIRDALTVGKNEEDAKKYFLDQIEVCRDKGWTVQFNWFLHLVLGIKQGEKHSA
Chain of PI3K p110 beta/p85 alpha (P27986 whole entry): as the sequence (P27986 whole entry) above
Chain of PI3K p110 beta/p85 alpha (P42338 whole entry): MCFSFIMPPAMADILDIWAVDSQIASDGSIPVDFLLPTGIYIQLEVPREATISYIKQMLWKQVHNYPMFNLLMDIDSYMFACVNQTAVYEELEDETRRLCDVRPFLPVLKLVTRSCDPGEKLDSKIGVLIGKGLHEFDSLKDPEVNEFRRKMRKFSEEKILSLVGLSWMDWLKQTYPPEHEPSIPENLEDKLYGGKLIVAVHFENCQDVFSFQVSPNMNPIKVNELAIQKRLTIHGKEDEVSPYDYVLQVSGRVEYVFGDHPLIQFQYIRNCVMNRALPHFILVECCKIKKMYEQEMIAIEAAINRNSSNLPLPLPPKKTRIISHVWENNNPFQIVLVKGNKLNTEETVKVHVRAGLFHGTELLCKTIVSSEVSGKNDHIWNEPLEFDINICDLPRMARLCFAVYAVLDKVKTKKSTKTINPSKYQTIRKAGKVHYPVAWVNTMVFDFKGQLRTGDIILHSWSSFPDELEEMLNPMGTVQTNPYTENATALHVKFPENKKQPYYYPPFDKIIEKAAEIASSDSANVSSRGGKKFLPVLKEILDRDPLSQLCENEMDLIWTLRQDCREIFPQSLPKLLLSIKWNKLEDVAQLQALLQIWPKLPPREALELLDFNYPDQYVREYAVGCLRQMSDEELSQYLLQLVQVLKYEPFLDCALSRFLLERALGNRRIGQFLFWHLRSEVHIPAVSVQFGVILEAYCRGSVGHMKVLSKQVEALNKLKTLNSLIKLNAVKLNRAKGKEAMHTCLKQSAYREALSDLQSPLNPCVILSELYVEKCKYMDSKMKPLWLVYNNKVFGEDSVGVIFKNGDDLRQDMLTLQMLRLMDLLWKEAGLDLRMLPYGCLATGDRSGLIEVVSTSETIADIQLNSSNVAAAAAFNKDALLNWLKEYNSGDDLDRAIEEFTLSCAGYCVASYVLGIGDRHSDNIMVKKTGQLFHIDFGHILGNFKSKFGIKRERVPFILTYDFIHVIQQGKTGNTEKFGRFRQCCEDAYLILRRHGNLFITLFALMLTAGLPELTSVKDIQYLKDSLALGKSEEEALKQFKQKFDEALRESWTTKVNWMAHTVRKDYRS

As to `N#Cc1c(N2CCOCC2)sc(-c2nc[nH]n2)c1-c1ccc(NC(=O)Nc2ccccc2F)cc1`, the half-maximal inhibitory concentration (IC50) in [1] was 0.302 µM; in the assay on NCI-H1975, 1.52 µM; in assay [2], 0.0223 µM; in assay [3], 1.59 µM; with A549 it was 4.19 µM; with U-87 MG it was 3.98 µM. Further, the IC50 at PI3K p110 beta/p85 alpha stood at 0.089 µM; with NCI-H460, 0.4 µM; in assay [4], 0.334 µM; with T47D it was 0.41 µM.

In [2], `N#Cc1c(N2CCOCC2)sc(-c2nc[nH]n2)c1-c1ccc(NC(=O)Nc2ccc(F)c(Cl)c2)cc1` yielded a concentration for half-maximal inhibition (IC50) of 0.407 µM.

Consider `N#Cc1c(N2CCOCC2)sc(-c2nc[nH]n2)c1-c1ccc(NC(=O)Nc2ccc(F)cc2)cc1`, for which the IC50 in assay [1] stood at 0.289 µM; in the assay on NCI-H1975, 2.04 µM; in [2], 0.0353 µM; in assay [3], 1.66 µM; with A549, 5.52 µM; in the assay with U-87 MG it was 3.35 µM. The concentration for half-maximal inhibition (IC50) amounted to 0.095 µM on PI3K p110 beta/p85 alpha, 0.59 µM in the assay with NCI-H460, 0.238 µM in assay [4] and 0.52 µM with T47D.

As to `N#Cc1c(N2CCOCC2)sc(-c2nc[nH]n2)c1-c1ccc(NC(=O)N/N=C/c2ccc(O)c(O)c2)cc1`, the IC50 in assay [2] worked out at 0.0219 µM.

In [2], `COc1ccc(/C=N/NC(=O)Nc2ccc(-c3c(-c4nc[nH]n4)sc(N4CCOCC4)c3C#N)cc2)cc1` had a concentration for half-maximal inhibition (IC50) of 0.072 µM.

In assay [2], `N#Cc1c(N2CCOCC2)sc(-c2nc[nH]n2)c1-c1ccc(NC(=O)Nc2cccc(F)c2)cc1` had an IC50 of 0.151 µM.

Consider `Cc1cc(/C=N/NC(=O)Nc2ccc(-c3c(-c4nc[nH]n4)sc(N4CCOCC4)c3C#N)cc2)cc(C)c1O`, for which the half-inhibitory concentration (IC50) in [2] is 0.0203 µM.

With `N#Cc1ccc(-c2c(-c3ncn[nH]3)sc(N3CCOCC3)c2C#N)c(F)c1`, the inhibition in [5] amounted to 83%; in assay [6] it was 73%; in [7] it was 86%; in assay [8], 65%. In addition, the IC50 came to 0.94 µM with NCI-H1975; 3.58 µM with A549; 2.31 µM in the assay on U-87 MG; 0.12 µM in the assay with NCI-H460; 0.34 µM with T47D.

Consider `N#Cc1c(N2CCOCC2)sc(-c2nc[nH]n2)c1-c1ccc(NC(=O)N/N=C/c2ccccn2)cc1`, for which the IC50 in assay [1] is 0.274 µM; in the assay on NCI-H1975 it was 11.2 µM; in assay [2], 0.0065 µM; in [3] it was 0.416 µM; in the assay on A549, 18.5 µM; with U-87 MG, 22.1 µM. In addition, the IC50 on PI3K p110 beta/p85 alpha came to 0.053 µM; in the assay on NCI-H460, 2.69 µM; in [4], 0.049 µM; in the assay on T47D, 2.13 µM.

As for `N#Cc1c(N2CCOCC2)sc(-c2nc[nH]n2)c1-c1ccc(NC(=O)Nc2ccc(C(F)(F)F)cc2)cc1`, in assay [2], the concentration for half-maximal inhibition (IC50) stood at 0.403 µM.

Molecule `N#Cc1c(N2CCOCC2)sc(-c2nc[nH]n2)c1-c1ccc(NC(=O)N/N=C/c2ccc[nH]2)cc1` displayed an IC50 in assay [2] of 0.0094 µM.

In the case of `N#Cc1ccc(-c2c(-c3nnc[nH]3)sc(N3CCOCC3)c2C#N)c(F)c1`, the IC50 in assay [1] was determined as 0.06 µM; in assay [2], 0.0054 µM; in assay [3], 4.06 µM; on PI3K p110 beta/p85 alpha, 0.124 µM; in assay [4] it was 0.015 µM.

With `Cc1nc(NC(=O)N2CCC[C@H]2C(N)=O)sc1-c1ccnc(C(C)(C)C(F)(F)F)c1` [ALPELISIB], the 50% inhibitory concentration (IC50) in [3] is 1.46 µM.

As to `N#Cc1c(N2CCOCC2)sc(-c2nc[nH]n2)c1-c1ccc(NC(=O)N/N=C/c2cccc(O)c2)cc1`, the concentration for half-maximal inhibition (IC50) came to 0.44 µM in [1]; 9.76 µM in the assay on NCI-H1975; 0.0177 µM in [2]; 0.489 µM in assay [3]; 12.7 µM in the assay on A549; 13 µM with U-87 MG. The IC50 at PI3K p110 beta/p85 alpha is 0.043 µM; in the assay on NCI-H460, 1.39 µM; in assay [4], 0.072 µM; in the assay on T47D, 2.22 µM.

`N#Cc1c(N2CCOCC2)sc(-c2nc[nH]n2)c1-c1ccc(NC(=O)Nc2ccccc2)cc1` came in with a concentration for half-maximal inhibition (IC50) in [2] of 0.116 µM.

As for `Cc1cccc(C)c1NC(=O)Nc1ccc(-c2c(-c3nc[nH]n3)sc(N3CCOCC3)c2C#N)cc1`, in assay [2], the IC50 came out at 0.344 µM.

`N#Cc1c(N2CCOCC2)sc(-c2nc[nH]n2)c1-c1ccc(NC(=O)N/N=C/c2ccc(OC(F)(F)F)cc2)cc1` returned an IC50 in assay [2] of 0.631 µM.

In assay [2], `N#Cc1c(N2CCOCC2)sc(-c2nc[nH]n2)c1-c1ccc(NC(=O)N/N=C/c2ccc(F)cc2)cc1` came in with an IC50 of 0.0755 µM.

Molecule `N#Cc1c(N2CCOCC2)sc(-c2nc[nH]n2)c1-c1ccc(NC(=O)N/N=C/c2c(Cl)cccc2Cl)cc1` displayed a half-maximal inhibitory concentration (IC50) in assay [2] of 0.323 µM.

Take `Cc1ccc(NC(=O)Nc2ccc(-c3c(-c4nc[nH]n4)sc(N4CCOCC4)c3C#N)cc2)cc1`: the 50% inhibitory concentration (IC50) in assay [2] came out at 0.0958 µM.

In [2], `N#Cc1c(N2CCOCC2)sc(-c2nc[nH]n2)c1-c1ccc(NC(=O)Nc2ccc(OC(F)(F)F)cc2)cc1` had a half-maximal inhibitory concentration (IC50) of 0.835 µM.

For `N#Cc1c(N2CCOCC2)sc(-c2nc[nH]n2)c1-c1ccc(NC(=O)N/N=C/c2ccccc2)cc1`, the IC50 in assay [2] was determined as 0.0766 µM.

With `N#Cc1c(N2CCOCC2)sc(-c2nc[nH]n2)c1-c1ccc(NC(=O)N/N=C/c2cccc(Br)c2)cc1`, the concentration for half-maximal inhibition (IC50) in [2] amounted to 0.0898 µM.

Take `N#Cc1c(N2CCOCC2)sc(-c2nc[nH]n2)c1-c1ccc(NC(=O)N/N=C/c2ccco2)cc1`: the 50% inhibitory concentration (IC50) was 0.204 µM in assay [1]; 12.9 µM in the assay with NCI-H1975; 0.0133 µM in assay [2]; 0.598 µM in assay [3]; 19.4 µM with A549; 12.3 µM in the assay on U-87 MG. Also, the IC50 at PI3K p110 beta/p85 alpha was found to be 0.074 µM; in the assay with NCI-H460, 1.22 µM; in assay [4] it was 0.074 µM; in the assay on T47D, 2.68 µM.

As for `N#Cc1ccc(NC(=O)Nc2ccc(-c3c(-c4nc[nH]n4)sc(N4CCOCC4)c3C#N)cc2)cc1`, 0.29 µM corresponded to half-maximal inhibition in assay [2] (IC50).

With `N#Cc1c(N2CCOCC2)sc(-c2nc[nH]n2)c1-c1ccc(NC(=O)Nc2cccc(Br)c2)cc1`, in assay [2], inhibition was half-maximal at 0.239 µM (IC50).

For the molecule `COc1cc(/C=N/NC(=O)Nc2ccc(-c3c(-c4nc[nH]n4)sc(N4CCOCC4)c3C#N)cc2)cc(OC)c1OC`, the half-maximal inhibitory concentration (IC50) in assay [2] was found to be 0.11 µM.

`COc1ccccc1NC(=O)Nc1ccc(-c2c(-c3nc[nH]n3)sc(N3CCOCC3)c2C#N)cc1` returned an IC50 in assay [2] of 0.105 µM.

For the origin of these results see ChEMBL document CHEMBL4765307, “Design, synthesis and biological activity of novel 2,3,4,5-tetra-substituted thiophene derivatives as PI3Kα inhibitors with potent antitumor activity” (Eur J Med Chem, 2020).
